Measurements from publication PMC10496428 (ACS Infectious Diseases, 2023).

How the values were obtained:
Nluc = Nluc counter screen on parasite lysates; format: biochemical; conditions: 10x EC50 of growth, 10 min at 37 °C
How it was run: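 Hyp1-Nluc schizonts at 1% haematocrit and 1–2% parasitaemia were lysed in 1x NanoGlo buffer. Lysates were added to test compound and incubated 10 min at 37 °C. Nluc activity was read by furimazine bioluminescence and normalised to 0.1% DMSO.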

[1] = test system: P. falciparum Hyp1-Nluc parasites; test: 4 h invasion / early ring-stage development assay; format: cell-based, Plasmodium falciparum; conditions: 4 h treatment at 10× EC50 for growth; for Invasion / early ring-stage development normalized to 0.1% DMSO: then 24 h growth without compound
How it was run: (§1)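 Hyp1-Nluc 3D7 parasites were sorbitol-synchronised, grown to late schizonts and isolated on a 67% Percoll gradient. They were given a 4 h window to egress and invade RBCs in test compound, either at 10× growth EC50 or as a dilution series. Egress was read as Nluc in harvested medium with NanoGlo substrate. Background controls were subtracted from egress and invasion values, then normalised to 0.1% DMSO. Three biological replicates were run, with SD.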

[2] = test system: P. falciparum Nluc trophozoite-stage parasites; test: Protein secretion and export; format: cell-based, Plasmodium falciparum; conditions: 5 h treatment; brefeldin A 5 μg/mL, torin 2 10 nM, M-797 4.8 μM, OGHL250 3.1 μM, WEHI-518 200 nM, C3 1.2 μM, KDU731 300 nM
How it was run: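 Nluc-exporting P. falciparum, synchronized with 5% sorbitol and Percoll, grown in human RBCs at 37 °C under 1% O2/5% CO2; trophozoites at 20–24 hpi treated 5 h with test compound (0.1% DMSO vehicle). Cells differentially lysed to release RBC only, RBC plus PV, or all compartments, and Nluc signal measured in each fraction. Three biological replicates of three technical replicates.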

[3] = test system: MMV390048 resistant Dd2 with S743T mutation in PI4KIIIB; test: 72 h growth assay, [3H]-hypoxanthine incorporation; format: cell-based, Plasmodium falciparum; conditions: 3H-hypoxanthine incorporation assay
How it was run: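 This was a modified [3H]-hypoxanthine incorporation assay over 72 h. It compared parental Dd2 with an MMV390048-resistant Dd2 line carrying PI4KIIIB S743T.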

[4] = test system: P. falciparum Hyp1-Nluc late schizonts; test: 4 h egress assay; format: cell-based, Plasmodium falciparum; conditions: for 4-Hour Egress EC50: dilution series, DNI = did not inhibit
How it was run: as §1

[5] = test system: P. falciparum purified merozoites (Nluc parasites); test: Invasion inhibition assay with purified merozoites; format: cell-based, Plasmodium falciparum; conditions: heparin 100 μg/mL, C1 4 μM, chloroquine 75 nM
How it was run: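 Purified Nluc merozoites were exposed to test compound for 30 min. Compound was then removed and newly invaded parasites grown for 24 h before Nluc quantification. Controls were heparin (100 μg/mL), C1 (4 μM) and chloroquine (75 nM). Values are relative to DMSO, with three biological replicates.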

COc1cc(OC)c(CCNC(=O)c2cn3cc(-c4cc(OCC(=O)O)ccc4OC)nc3s2)c(OC)c1 [OGHL239, s1c3n(cc1C(=O)NCCc2c(cc(cc2OC)OC)OC)cc(n3)-c4c(ccc(c4)OCC(=O)O)OC]
direct inhibition of Nluc activity in parasite lysates (Nluc): strongly inhibit Nluc activity

Cn1cc(-c2cnc3[nH]cc(-c4cn(Cc5cccc(F)c5F)nn4)c3c2)cn1 [OGHL169, Fc1c(cccc1Cn2nnc(c2)-c3c[nH]c4ncc(cc43)-c5cn(nc5)C)F]
Invasion inhibition normalized to 0.1% DMSO [1]: < 50% | Invasion / early ring-stage development normalized to 0.1% DMSO [1]: < 50%

COc1ccc(-c2c(C)nn3c(N)c(C#N)cnc23)cc1OC [Compound M-797]
Export of Nluc reporter into the RBC compartment relative to DMSO [2]: significantly reduced export into the RBC compartment | fold resistance of S743T parasites compared to parental Dd2 [3]: 2 fold | 4-Hour Egress EC50 [4]: did not block egress

COc1ccc(CNc2nc(-c3ccc(C(=O)O)nc3)nc3sc4c(c23)CCCC4)cc1Cl [OGHL121, Clc1c(ccc(c1)CNc2nc(nc3sc4c(c32)CCCC4)-c5cnc(cc5)C(=O)O)OC]
Invasion inhibition normalized to 0.1% DMSO [1]: < 50% | Invasion / early ring-stage development normalized to 0.1% DMSO [1]: borderline

CN1CCC(c2cc(-c3ccncc3)c(-c3ccc(F)cc3)[nH]2)CC1 [Compound C1, 4-[2-(4-fluorphenyl)-5-(1-methylpiperidine-4-yl)-1H-pyrrol-3-yl]pyridine]
Egress over a 4 h window, compared to 0.1% DMSO control normalized to 100% ([4]; OGHL compounds at 10× EC50 of growth): 38% | Invasion of purified merozoites relative to 0.1% DMSO (controls) [5]: directly inhibited merozoite invasion

C[C@H]1CCC/C=C/[C@@H]2C[C@H](O)C[C@H]2[C@H](O)/C=C/C(=O)O1 [brefeldin A]
Export of Nluc reporter into the RBC compartment relative to DMSO [2]: significantly reduced export into the RBC compartment

COc1cc(C(=O)N(C)C)ccc1-c1cc2nccc(-c3ccc4ccncc4c3)c2o1 [OGHL250, N(C)(C)C(=O)c1cc(c(cc1)-c5oc2c(nccc2-c4cc3cnccc3cc4)c5)OC]
Export of Nluc reporter into the RBC compartment relative to DMSO [2]: did not significantly reduce export | 4-Hour Egress EC50 [4]: did not inhibit parasite egress

CCN(CC)CCCC(C)Nc1ccnc2cc(Cl)ccc12 (stereo not shown) [chloroquine]
Invasion of purified merozoites relative to 0.1% DMSO (controls) [5]: had no effect on invasion

Nc1ccc(-c2ccc3ncc4ccc(=O)n(-c5cccc(C(F)(F)F)c5)c4c3c2)cn1 [torin 2]
Export of Nluc reporter into the RBC compartment relative to DMSO [2]: significantly reduced export into the RBC compartment

CN(C(=O)c1ccn2ncc(-c3ccc(C(N)=O)cc3)c2c1)c1ccc(C#N)cn1 [KDU731]
Export of Nluc reporter into the RBC compartment relative to DMSO [2]: reduced protein export into the RBC compartment

CNS(=O)(=O)c1ccccc1Nc1nc(Nc2ccc(N3CCOCC3)cc2OC)ncc1Br [OGHL134, Brc1c(nc(nc1)Nc2c(cc(cc2)N3CCOCC3)OC)Nc4c(cccc4)S(=O)(=O)NC]
Invasion inhibition normalized to 0.1% DMSO [1]: < 50% | Invasion / early ring-stage development normalized to 0.1% DMSO [1]: borderline

heparin
Invasion / early ring-stage development normalized to 0.1% DMSO [1]: almost complete invasion inhibition
